Data reported in ChEMBL document CHEMBL3994577, “New amphiphilic neamine conjugates bearing a metal binding motif active against MDR E. aerogenes Gram-negative bacteria” (2017).
Values after ≈ are worked out from the molar mass of the structure shown. Active and inactive are the calls of the source. The rule behind the calls is not given here. Bridge positions count the residues as written; N and C are the ends. Square brackets hold non-standard residues; d marks the D form. Peptide text beside a SMILES is read from it. * marks the point of attachment. βNA = c1ccc2cc(N*)ccc2c1; Dab = NCC[C@H](N)C(=O)O

What was measured:
Escherichia coli [1] = assay: Antibacterial activity against wild type Escherichia coli AG100 after 18 hrs by broth dilution method; type: functional; conditions: AG100, 18 h
Method in brief: (§1)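 Broth microdilution MIC in MH broth with two-fold serial dilutions of compounds from DMSO solutions (final DMSO ≤ 0.5%). Inoculum was 2x10⁵ cfu per 200 µL, incubated 18 h at 37°C. MIC was the lowest concentration with no visible growth, given as the mean of at least three independent experiments, in µM. AG100A was grown with kanamycin (50 µg.mL^-1).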

Escherichia coli [2] = assay: Antibacterial activity against AcrAB deficient Escherichia coli AG100A after 18 hrs by broth dilution method; type: functional; method in brief: as §1
Klebsiella aerogenes [3] = assay: Antibacterial activity against multidrug resistant Enterobacter aerogenes EA289 over-expressing AcrAB-TolC after 18 hrs by broth dilution method; type: functional; conditions: EA289, 18 h
Method in brief: (§2)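 Broth microdilution in MH broth. Inoculum 2x10⁵ cfu per well, with two-fold serial dilutions of compound from DMSO stocks (final DMSO ≤0.5%). MIC is the lowest concentration with no visible growth after 18 h at 37°C. Values are means of at least three independent experiments, in µM. Strains grown at 37°C; EA298 kept with kanamycin 50 µg.mL^-1.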

Klebsiella aerogenes [4] = assay: Antibacterial activity against Enterobacter aerogenes EA298 TolC deficient after 18 hrs by broth dilution method; conditions: EA298, 18 h
[5] = Binding affinity to Zn2+ in Muller-Hinton broth at 50 uM by ESI-MS analysis
Method in brief: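 Free ligand incubated in Mueller Hinton broth, the medium used for the antibacterial assays, then analysed by positive-ion ESI mass spectrometry for metal-bound species. […] Preformed Zn(II) and Cu(II) complexes were incubated in MH under the same conditions to check their stability.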

Escherichia coli [6] = assay: Antibacterial activity against wild type Escherichia coli AG100 after 18 hrs in presence of polymyxin B nonapeptide by broth dilution method; type: functional; conditions: AG100, 18 h
Escherichia coli [7] = assay: Antibacterial activity against AcrAB deficient Escherichia coli AG100A after 18 hrs in presence of polymyxin B nonapeptide by broth dilution method; type: functional
Klebsiella aerogenes [8] = assay: Antibacterial activity against multidrug resistant Enterobacter aerogenes EA289 over-expressing AcrAB-TolC after 18 hrs in presence of polymyxin B nonapeptide by broth dilution method; type: functional; conditions: EA289, 18 h; method in brief: as §2
Klebsiella aerogenes [9] = assay: Induction of membrane permeability in multidrug resistant Enterobacter aerogenes EA289 over-expressing AcrAB-TolC assessed as increase in nitrocefin hydrolysis measured for 1 hr in presence of CCCP; type: functional
Method in brief: (§3)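 EA289 grown to exponential phase (OD600 0.5), washed in PPB (K₂HPO₄ 20 mM, MgCl₂ 1 mM, pH 7), adjusted to OD 0.375. Cells mixed with two-fold dilutions of compound (final 2–64 µM) plus CCCP 3.3 µM at 37°C. Nitrocefin added at t=0; OD490 followed for 1 h. Duplicate or triplicate.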

Klebsiella aerogenes [10] = assay: Induction of membrane permeability in multidrug resistant Enterobacter aerogenes EA289 over-expressing AcrAB-TolC assessed as nitrocefin hydrolysis at 32 uM after 50 mins in presence of CCCP relative to control; type: functional; set-up: scale not given: the % may be the effect or the level left; method in brief: as §3
Klebsiella aerogenes [11] = assay: Decrease in 1,2'-DiNaphtylAmine efflux in multidrug resistant Enterobacter aerogenes EA289 over-expressing AcrAB-TolC at 8 to 16 uM after 18 hrs measured every 4 sec for 6 mins in presence of glucose by fluorescence assay; type: functional
Method in brief: (§4)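 EA289 grown 24 h at 37°C, washed and resuspended in PPB at OD600 0.25. Cells loaded with 1,2'-DNA 32 µM plus CCCP 5 µM for 18 h at 37°C in the dark, washed, then mixed with compound (final 0.5–128 µM) at 37°C. Fluorescence (ex 370/em 420 nm) read every 4 s for 6 min. Glucose added at cycle 20 (~100 s) to start efflux.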

Klebsiella aerogenes [12] = assay: Antibacterial activity against Enterobacter aerogenes EA298 TolC deficient after 18 hrs in presence of polymyxin B nonapeptide by broth dilution method; conditions: EA298, 18 h
Klebsiella aerogenes [13] = assay: Induction of membrane permeability in multidrug resistant Enterobacter aerogenes EA289 over-expressing AcrAB-TolC assessed as nitrocefin hydrolysis at 0.75 to 48 uM after 1 hr in presence of CCCP; type: functional
Klebsiella aerogenes [14] = assay: Induction of membrane permeability in multidrug resistant Enterobacter aerogenes EA289 over-expressing AcrAB-TolC assessed as nitrocefin hydrolysis at 64 uM after 1 hr in presence of CCCP relative to control; type: functional; set-up: scale not given: the % may be the effect or the level left; method in brief: as §3
Klebsiella aerogenes [15] = assay: Decrease in 1,2'-DiNaphtylAmine efflux in multidrug resistant Enterobacter aerogenes EA289 over-expressing AcrAB-TolC up to 32 uM after 18 hrs measured every 4 sec for 6 mins in presence of glucose by fluorescence assay; type: functional; method in brief: as §4
Klebsiella aerogenes [16] = assay: Induction of membrane permeability in multidrug resistant Enterobacter aerogenes EA289 over-expressing AcrAB-TolC assessed as nitrocefin hydrolysis at 3 uM up to 20 mins in presence of CCCP relative to control; type: functional; method in brief: as §3
Klebsiella aerogenes [17] = assay: Decrease in 1,2'-DiNaphtylAmine efflux in multidrug resistant Enterobacter aerogenes EA289 over-expressing AcrAB-TolC up to 128 uM after 18 hrs measured every 4 sec for 6 mins in presence of glucose by fluorescence assay
Klebsiella aerogenes [18] = assay: Decrease in 1,2'-DiNaphtylAmine efflux in multidrug resistant Enterobacter aerogenes EA289 over-expressing AcrAB-TolC at 32 uM after 18 hrs measured every 4 sec for 6 mins in presence of glucose by fluorescence assay; type: functional; method in brief: as §4

| Compound | MIC (Escherichia coli [1]) | MIC (Escherichia coli [2]) | MIC (Klebsiella aerogenes [3]) | MIC (Klebsiella aerogenes [4]) | MIC (Escherichia coli [6]) | MIC (Escherichia coli [7]) | MIC (Klebsiella aerogenes [8]) | Activity (Klebsiella aerogenes [9]) | MIC (Klebsiella aerogenes [12]) | other results |
| --- | --- | --- | --- | --- | --- | --- | --- | --- | --- | --- |
| O=C(O)c1cn(C2CC2)c2cc(N3CCNCC3)c(F)cc2c1=O [CIPROFLOXACIN] | 0.125 µM (≈ 0.0414 µg/mL) | 0.03 µM (≈ 0.00994 µg/mL) | 64 µM (≈ 21.2 µg/mL) | 8 µM (≈ 2.65 µg/mL) |  |  |  |  |  |  |
| CN1CCN(c2c(F)cc3c(=O)c(C(=O)O)cn(CCF)c3c2F)CC1 [FLEROXACIN] | 0.5 µM (≈ 0.185 µg/mL) | 0.125 µM (≈ 0.0462 µg/mL) | > 128 µM | 16 µM (≈ 5.91 µg/mL) |  |  |  |  |  |  |
| NC[C@H]1O[C@H](O[C@H]2[C@H](OCCCCCCNC(=O)CCCC(=O)Nc3cccc(CN(Cc4ccccn4)Cc4ccccn4)n3)[C@@H](OCc3ccc4ccccc4c3)[C@H](N)C[C@@H]2N)[C@H](N)[C@@H](OCc2ccc3ccccc3c2)[C@@H]1OCc1ccc2ccccc2c1 | 2 to 4 µM (≈ 2.49 to 4.97 µg/mL) | 2 µM (≈ 2.49 µg/mL) | 4 µM (≈ 4.97 µg/mL) | 2 to 8 µM (≈ 2.49 to 9.95 µg/mL) | 2 to 4 µM | 2 µM | 4 to 8 µM | Dose-dependent effect | 2 µM | Activity [5]: Active; Activity (Klebsiella aerogenes [10]): 90%; Activity (Klebsiella aerogenes [11]): Active |
| CC(C)C[C@@H]1NC(=O)[C@@H](Cc2ccccc2)NC(=O)[C@H](CCN)NC(=O)[C@@H](NC(=O)[C@H](CCN)NC(=O)[C@@H](N)[C@@H](C)O)CCNC(=O)[C@H]([C@@H](C)O)NC(=O)[C@H](CCN)NC(=O)[C@H](CCN)NC1=O (H-T[Dab][Dab][Dab][dF]L[Dab][Dab]T; lactam 3-C) |  |  |  |  |  |  |  |  |  | Activity (Klebsiella aerogenes [13]): inactive |
| O=C(N[C@H](CO)[C@H](O)c1ccc([N+](=O)[O-])cc1)C(Cl)Cl [CHLORAMPHENICOL] | 8 µM (≈ 2.59 µg/mL) | 1 µM (≈ 0.323 µg/mL) | > 128 µM | 32 µM (≈ 10.3 µg/mL) |  |  |  |  |  |  |
| NC[C@H]1O[C@H](O[C@H]2[C@H](OCCCCCCNC(=O)CCCCN(Cc3ccccn3)Cc3ccccn3)[C@@H](OCc3ccc4ccccc4c3)[C@H](N)C[C@@H]2N)[C@H](N)[C@@H](OCc2ccc3ccccc3c2)[C@@H]1OCc1ccc2ccccc2c1 | 8 to 16 µM (≈ 8.99 to 18 µg/mL) | 8 to 16 µM (≈ 8.99 to 18 µg/mL) | 16 µM (≈ 18 µg/mL) | 8 µM (≈ 8.99 µg/mL) | 4 µM | 2 to 4 µM | 8 µM | Dose-dependent effect | 4 to 8 µM | Activity (Klebsiella aerogenes [14]): 60%; Activity (Klebsiella aerogenes [11]): Active |
| NC[C@H]1O[C@H](O[C@H]2[C@H](O)[C@@H](O)[C@H](N)C[C@@H]2N)[C@H](N)[C@@H](O)[C@@H]1O [NEAMINE] | 16 to 32 µM (≈ 5.16 to 10.3 µg/mL) | 128 µM (≈ 41.3 µg/mL) | 32 µM (≈ 10.3 µg/mL) | > 128 µM | 8 µM | 128 µM | 16 µM |  | > 128 µM |  |
| N#CC(C#N)=NNc1cccc(Cl)c1 |  |  |  |  |  |  |  |  |  | Activity (Klebsiella aerogenes [15]): Active |
| POLYMYXIN B |  |  |  |  |  |  |  |  |  | Activity (Klebsiella aerogenes [16]): Active |
| [N-]=[N+]=NCCCCCCO[C@@H]1[C@@H](OCc2ccc3ccccc3c2)[C@H](N)C[C@H](N)[C@H]1O[C@H]1O[C@H](CN)[C@@H](OCc2ccc3ccccc3c2)[C@H](OCc2ccc3ccccc3c2)[C@H]1N | 32 µM (≈ 27.8 µg/mL) | 32 µM (≈ 27.8 µg/mL) | 16 µM (≈ 13.9 µg/mL) | 16 µM (≈ 13.9 µg/mL) | 32 µM | 16 µM | 8 to 32 µM |  | 32 µM |  |
| NC[C@H]1O[C@H](O[C@H]2[C@H](OCCCCCCNC(=O)CCCC(=O)N3CCCNCCNCCCNCC3)[C@@H](OCc3ccc4ccccc4c3)[C@H](N)C[C@@H]2N)[C@H](N)[C@@H](OCc2ccc3ccccc3c2)[C@@H]1OCc1ccc2ccccc2c1 | 4 µM (≈ 4.55 µg/mL) | 2 µM (≈ 2.28 µg/mL) | 4 to 16 µM (≈ 4.55 to 18.2 µg/mL) | 2 to 4 µM (≈ 2.28 to 4.55 µg/mL) | 2 µM | 1 to 2 µM | 8 µM | Dose-dependent effect | 2 µM | Activity (Klebsiella aerogenes [11]): Active |
| CC(C)(O/N=C(\C(=O)N[C@@H]1C(=O)N2C(C(=O)[O-])=C(C[n+]3ccccc3)CS[C@H]12)c1csc(N)n1)C(=O)O [CEFTAZIDIME] | 0.5 µM (≈ 0.273 µg/mL) | 0.25 µM (≈ 0.137 µg/mL) | > 128 µM | > 128 µM |  |  |  |  |  |  |
| N=C(N)NCCC[C@H](NC(=O)[C@@H](N)Cc1ccccc1)C(=O)Nc1ccc2ccccc2c1 (H-Phe-Arg-βNA) |  |  |  |  |  |  |  |  |  | Activity (Klebsiella aerogenes [17]): inactive |
| NC[C@H]1O[C@H](O[C@H]2[C@H](OCCCCCCNC(=O)CCCC(=O)Nc3cccc(CN(Cc4ccccc4)Cc4ccccc4)c3)[C@@H](OCc3ccc4ccccc4c3)[C@H](N)C[C@@H]2N)[C@H](N)[C@@H](OCc2ccc3ccccc3c2)[C@@H]1OCc1ccc2ccccc2c1 | 128 µM (≈ 159 µg/mL) | 32 to 128 µM (≈ 39.7 to 159 µg/mL) | 128 µM (≈ 159 µg/mL) | 64 to 128 µM (≈ 79.4 to 159 µg/mL) | 32 to 64 µM | 32 µM | 128 µM | Dose-dependent effect | 32 to 64 µM | Activity (Klebsiella aerogenes [14]): 20%; Activity (Klebsiella aerogenes [18]): Active |
| NCCCCCCO[C@@H]1[C@@H](OCc2ccc3ccccc3c2)[C@H](N)C[C@H](N)[C@H]1O[C@H]1O[C@H](CN)[C@@H](OCc2ccc3ccccc3c2)[C@H](OCc2ccc3ccccc3c2)[C@H]1N | 8 µM (≈ 6.74 µg/mL) | 8 µM (≈ 6.74 µg/mL) | 16 µM (≈ 13.5 µg/mL) | 4 µM (≈ 3.37 µg/mL) | 8 µM | 4 µM | 16 to 32 µM | Dose-dependent effect | 4 to 8 µM |  |
